# Measurements reported in paper PMC4783179 (The Journal of comparative neurology, 2015).
# Read-outs that look alike come from different tables or passages of the source. Marks after values point to notes of the source that are not given here.
# What was measured:
# [1] = molecular target: serotonin 5-HT1A receptor (Homo sapiens, UniProt P08908); type: binding; conditions: human cloned receptor, PDSP
# [2] = system: serotonin 5-HT1A receptor; type: binding, human; conditions: [5-HT1A affinity/other receptor affinity]×100; 5-HT1A 0.6 or 2.2 nM for WAY-100635, 0.9 nM for Mefway
# 5-HT7 = 5-HT7 (Homo sapiens, UniProt P34969); experiment: NIMH PDSP binding affinity, human cloned receptor
# 5-HT7, sequence (P34969 whole entry): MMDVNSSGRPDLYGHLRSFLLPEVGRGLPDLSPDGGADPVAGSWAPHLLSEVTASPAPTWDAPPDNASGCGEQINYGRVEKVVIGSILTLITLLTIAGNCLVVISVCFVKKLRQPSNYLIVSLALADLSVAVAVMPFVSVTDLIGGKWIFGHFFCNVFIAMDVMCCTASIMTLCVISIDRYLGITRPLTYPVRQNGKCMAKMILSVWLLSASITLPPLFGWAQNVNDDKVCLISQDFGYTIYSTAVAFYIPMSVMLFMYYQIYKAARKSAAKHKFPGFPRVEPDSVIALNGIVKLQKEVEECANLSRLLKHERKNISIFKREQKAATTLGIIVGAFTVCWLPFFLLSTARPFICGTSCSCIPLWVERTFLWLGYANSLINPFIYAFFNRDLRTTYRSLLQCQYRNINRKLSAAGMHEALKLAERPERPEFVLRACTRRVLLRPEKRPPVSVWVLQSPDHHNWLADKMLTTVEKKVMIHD
# 5-HT2B = 5-HT2B (Homo sapiens, UniProt P41595); experiment: NIMH PDSP binding affinity, human cloned receptor
# 5-HT2B, sequence (P41595 whole entry): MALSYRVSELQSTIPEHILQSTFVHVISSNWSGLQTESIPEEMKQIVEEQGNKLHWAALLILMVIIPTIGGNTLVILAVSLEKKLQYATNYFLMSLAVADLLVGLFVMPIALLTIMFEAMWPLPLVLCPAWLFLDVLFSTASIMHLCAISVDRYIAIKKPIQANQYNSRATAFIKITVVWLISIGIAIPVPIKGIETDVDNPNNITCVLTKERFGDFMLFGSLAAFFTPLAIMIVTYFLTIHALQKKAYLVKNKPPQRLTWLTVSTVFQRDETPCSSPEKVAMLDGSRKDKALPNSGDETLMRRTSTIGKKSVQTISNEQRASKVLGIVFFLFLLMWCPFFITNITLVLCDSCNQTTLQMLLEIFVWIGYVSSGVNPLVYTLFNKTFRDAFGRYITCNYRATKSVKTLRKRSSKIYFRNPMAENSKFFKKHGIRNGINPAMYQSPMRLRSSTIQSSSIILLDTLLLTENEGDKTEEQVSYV
# α1B = α1B (Homo sapiens, UniProt P35368); experiment: NIMH PDSP binding affinity, human cloned receptor
# α1B, sequence (P35368 whole entry): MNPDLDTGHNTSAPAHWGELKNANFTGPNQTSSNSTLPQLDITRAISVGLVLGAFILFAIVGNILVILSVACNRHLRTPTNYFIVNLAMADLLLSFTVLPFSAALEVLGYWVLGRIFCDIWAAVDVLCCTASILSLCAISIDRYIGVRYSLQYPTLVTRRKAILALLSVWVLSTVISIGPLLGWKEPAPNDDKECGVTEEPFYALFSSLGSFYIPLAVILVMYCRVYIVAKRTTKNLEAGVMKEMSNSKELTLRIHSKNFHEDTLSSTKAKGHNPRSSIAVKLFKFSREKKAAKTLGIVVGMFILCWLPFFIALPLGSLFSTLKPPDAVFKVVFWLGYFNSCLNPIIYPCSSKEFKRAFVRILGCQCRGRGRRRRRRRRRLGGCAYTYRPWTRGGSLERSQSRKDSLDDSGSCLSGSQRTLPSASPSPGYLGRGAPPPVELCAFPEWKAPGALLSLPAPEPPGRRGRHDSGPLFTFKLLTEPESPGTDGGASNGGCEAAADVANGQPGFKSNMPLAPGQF
# adrenergic α1D = adrenergic α1D (Homo sapiens, UniProt P25100); experiment: NIMH PDSP binding affinity, human cloned receptor
# adrenergic α1D, sequence (P25100 whole entry): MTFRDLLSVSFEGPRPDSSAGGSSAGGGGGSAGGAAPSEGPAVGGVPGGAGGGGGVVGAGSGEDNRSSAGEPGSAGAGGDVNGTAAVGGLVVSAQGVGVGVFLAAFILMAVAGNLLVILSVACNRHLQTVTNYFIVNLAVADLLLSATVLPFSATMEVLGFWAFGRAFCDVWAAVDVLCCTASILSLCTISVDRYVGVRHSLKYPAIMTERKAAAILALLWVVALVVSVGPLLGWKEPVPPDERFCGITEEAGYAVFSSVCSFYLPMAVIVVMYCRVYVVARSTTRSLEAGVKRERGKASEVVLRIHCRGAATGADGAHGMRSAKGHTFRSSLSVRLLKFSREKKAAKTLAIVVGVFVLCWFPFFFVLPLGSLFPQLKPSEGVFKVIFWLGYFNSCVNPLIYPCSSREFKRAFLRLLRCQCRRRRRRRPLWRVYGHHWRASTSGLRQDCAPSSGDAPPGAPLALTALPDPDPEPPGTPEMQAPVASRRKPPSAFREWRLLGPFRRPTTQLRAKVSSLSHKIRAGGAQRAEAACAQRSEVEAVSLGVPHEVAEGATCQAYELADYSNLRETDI
# dopamine D4 = dopamine D4 (Homo sapiens, UniProt P21917); experiment: NIMH PDSP binding affinity, human cloned receptor
# dopamine D4, sequence (P21917 whole entry): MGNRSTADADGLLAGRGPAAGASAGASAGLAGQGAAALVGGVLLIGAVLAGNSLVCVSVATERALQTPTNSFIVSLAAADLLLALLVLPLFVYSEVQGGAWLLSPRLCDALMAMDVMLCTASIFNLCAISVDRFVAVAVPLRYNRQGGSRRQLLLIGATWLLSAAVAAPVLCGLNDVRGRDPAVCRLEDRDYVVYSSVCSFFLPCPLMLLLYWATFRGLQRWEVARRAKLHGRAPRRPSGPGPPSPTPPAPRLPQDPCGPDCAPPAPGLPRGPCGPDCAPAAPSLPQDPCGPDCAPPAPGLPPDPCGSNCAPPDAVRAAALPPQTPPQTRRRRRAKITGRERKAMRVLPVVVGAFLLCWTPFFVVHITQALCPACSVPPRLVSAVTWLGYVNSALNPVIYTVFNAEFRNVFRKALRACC
# D3 subtype = D3 subtype (Homo sapiens, UniProt P35462); experiment: NIMH PDSP binding affinity, human cloned receptor; conditions: read-out: Affinity, D3 subtype
# D3 subtype, sequence (P35462 whole entry): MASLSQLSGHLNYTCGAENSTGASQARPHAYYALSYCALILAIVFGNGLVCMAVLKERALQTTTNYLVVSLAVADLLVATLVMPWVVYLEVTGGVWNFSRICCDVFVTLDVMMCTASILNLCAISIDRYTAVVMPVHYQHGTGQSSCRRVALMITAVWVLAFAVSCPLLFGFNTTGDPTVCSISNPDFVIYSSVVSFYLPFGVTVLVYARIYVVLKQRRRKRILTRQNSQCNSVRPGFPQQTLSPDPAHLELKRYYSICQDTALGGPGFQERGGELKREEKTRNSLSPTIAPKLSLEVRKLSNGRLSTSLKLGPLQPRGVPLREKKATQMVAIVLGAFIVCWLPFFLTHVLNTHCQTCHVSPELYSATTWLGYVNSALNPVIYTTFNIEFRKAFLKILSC
# D1 = D1 (Homo sapiens, UniProt P21728); experiment: NIMH PDSP binding affinity, human cloned receptor; conditions: D1-like receptors
# D1, sequence (P21728 whole entry): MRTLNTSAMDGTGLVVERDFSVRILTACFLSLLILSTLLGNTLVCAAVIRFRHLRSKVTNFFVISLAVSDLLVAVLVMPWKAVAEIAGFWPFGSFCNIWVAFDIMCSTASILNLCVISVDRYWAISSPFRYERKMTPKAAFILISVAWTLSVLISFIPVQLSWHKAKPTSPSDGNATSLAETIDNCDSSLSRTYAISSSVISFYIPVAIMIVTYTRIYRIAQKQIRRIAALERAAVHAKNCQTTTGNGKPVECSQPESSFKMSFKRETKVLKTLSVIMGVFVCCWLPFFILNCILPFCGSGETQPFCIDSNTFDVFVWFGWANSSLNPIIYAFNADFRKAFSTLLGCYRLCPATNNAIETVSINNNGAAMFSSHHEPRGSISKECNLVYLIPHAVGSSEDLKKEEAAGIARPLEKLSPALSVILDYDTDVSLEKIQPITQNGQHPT
# D5 = D5 (Homo sapiens, UniProt P21918); experiment: NIMH PDSP binding affinity, human cloned receptor; conditions: D1-like receptors
# D5, sequence (P21918 whole entry): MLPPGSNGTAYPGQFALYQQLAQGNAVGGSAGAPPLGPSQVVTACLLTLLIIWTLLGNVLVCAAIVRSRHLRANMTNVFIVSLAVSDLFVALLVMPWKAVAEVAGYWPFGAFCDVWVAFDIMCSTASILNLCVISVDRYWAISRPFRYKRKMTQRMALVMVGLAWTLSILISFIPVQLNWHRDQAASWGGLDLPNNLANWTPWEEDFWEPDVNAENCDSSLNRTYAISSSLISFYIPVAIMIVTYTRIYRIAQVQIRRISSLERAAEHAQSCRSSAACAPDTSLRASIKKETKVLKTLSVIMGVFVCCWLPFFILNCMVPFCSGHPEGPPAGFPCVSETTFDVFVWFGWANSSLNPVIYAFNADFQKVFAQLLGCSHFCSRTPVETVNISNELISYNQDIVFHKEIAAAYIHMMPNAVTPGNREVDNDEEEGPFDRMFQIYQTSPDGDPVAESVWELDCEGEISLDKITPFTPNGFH
# [3] = molecular target: multidrug resistance 1 protein (MDR1; P-glycoprotein) (Homo sapiens, UniProt P08183); experiment: Multidrug resistance; type: biochemical; conditions: read-out: IC50 as potential substrate of MDR1 (P-glycoprotein)
# 5-HT1A receptors [4] = molecular target: T1, 5-HT1A receptors (Rattus norvegicus, UniProt P19327); experiment: In vitro autoradiography of 18F-Mefway, rat brain slices; type: binding
# T1 sequence (P19327 1-422): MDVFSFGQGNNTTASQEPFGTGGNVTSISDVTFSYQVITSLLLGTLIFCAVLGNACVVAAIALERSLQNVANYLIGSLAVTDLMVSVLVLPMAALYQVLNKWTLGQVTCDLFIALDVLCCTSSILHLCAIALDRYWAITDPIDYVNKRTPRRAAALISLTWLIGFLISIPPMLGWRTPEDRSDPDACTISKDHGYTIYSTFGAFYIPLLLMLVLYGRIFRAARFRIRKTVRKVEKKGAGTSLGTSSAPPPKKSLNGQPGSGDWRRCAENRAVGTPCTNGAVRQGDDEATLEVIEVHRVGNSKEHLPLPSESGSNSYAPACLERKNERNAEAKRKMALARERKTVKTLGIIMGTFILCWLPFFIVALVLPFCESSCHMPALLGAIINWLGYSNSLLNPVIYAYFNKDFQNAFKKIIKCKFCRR
# In short: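 Horizontal 10 µm slices covering hippocampus, frontal cortex, dorsal raphe and cerebellum. Sources: frozen brains of male BALB/c mice (25 g) or male Sprague-Dawley rats (250–300 g). Preincubated in 50 mM Tris-HCl pH 7.4 for 10 min at room temperature, then 37–185 kBq/mL tracer at 37 °C for 1 h. […] Washed, then phosphor screen for 24 h. Regional DLU/mm² expressed as ratios to cerebellum as reference.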
# 5-HT1A receptors [5] = molecular target: T2, 5-HT1A receptors (Homo sapiens, UniProt P08908); experiment: In vitro autoradiography of 18F-Mefway, human postmortem hippocampus sections; type: binding
# T2 sequence (P08908 1-422): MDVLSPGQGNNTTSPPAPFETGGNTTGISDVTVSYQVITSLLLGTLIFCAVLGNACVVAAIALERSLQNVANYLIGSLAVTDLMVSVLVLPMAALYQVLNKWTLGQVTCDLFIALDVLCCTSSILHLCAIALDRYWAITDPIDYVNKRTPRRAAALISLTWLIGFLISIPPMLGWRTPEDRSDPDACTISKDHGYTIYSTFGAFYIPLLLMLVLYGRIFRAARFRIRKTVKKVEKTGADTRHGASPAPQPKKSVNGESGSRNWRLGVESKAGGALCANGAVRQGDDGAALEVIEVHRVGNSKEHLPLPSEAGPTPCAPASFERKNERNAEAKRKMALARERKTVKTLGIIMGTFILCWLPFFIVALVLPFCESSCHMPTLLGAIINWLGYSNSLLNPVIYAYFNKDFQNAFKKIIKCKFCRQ
# In short: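 Dog tissue: unfixed beagle brain (4.5–15.4 yr), stored at −80 °C, cut as 10 µm hemi-coronal slices with hippocampus and cortex. Human tissue: postmortem hippocampus (PMI 3.8–5.8 h), cut at 7 µm. Slices preincubated in 50 mM Tris-HCl pH 7.4 for 10 min at room temperature, then incubated with 37–185 kBq/mL tracer at 37 °C for 1 h. […] Two 1-min ice-cold buffer washes, then 24 h phosphor-screen exposure. Binding read as DLU/mm².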
# Sprague-Dawley rats = experiment: Expanded acute toxicity study; type: in vivo, rat; conditions: for Maximum tolerated dose (MTD) / No observed adverse effect level (NOAEL): intravenous, Days 1, 3 and 6, male and female rats
# In short: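 Sprague-Dawley rats, 40 males and 40 females, 8–9 weeks old (males 243–283 g, females 175–202 g), plus a vehicle control group. Dosed i.v. at 4, 20 or 40 μg/kg/day (27.8, 139, 278 μg/m²/day). Monitored clinical signs (motor and behavioural), body weight, food intake, ophthalmology, haematology, serum chemistry and urinalysis. Histopathology on Days 7 and 20 after euthanasia.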
# 5-HT1A receptors [6] = conditions: cited from earlier work
# [7] = human plasma; ref Hillmer et al., 2014; cited from earlier work
# [8] = [5-HT1A affinity/other receptor affinity]×100, 5-HT1A 0.6 or 2.2 nM for WAY-100635, 0.9 nM for Mefway
smiles,measurement,setting,value
COc1ccccc1N1CCN(CCN(C(=O)C2CCC(CF)CC2)c2ccccn2)CC1 (centres unmarked) [Mefway],"Binding affinity, Ki, 5-HT1A",[1],subnanomolar affinity
same,Ki,"[1]; read-out: Binding affinity, Ki, 5-HT1A",0.9 nM
same,"% human 5HT1A Selectivity, 5-HT1A",[2],100%
same,"% human 5HT1A Selectivity, 5-HT7",5-HT7; [8],0.30%
same,Ki,"5-HT7; read-out: Binding affinity, Ki, 5-HT7, human cloned receptor, PDSP",297 nM
same,"% human 5HT1A Selectivity, 5-HT2B",5-HT2B; [8],0.35%
same,Ki,"5-HT2B; read-out: Binding affinity, Ki, 5-HT2B, human cloned receptor, PDSP",260 nM
same,"% human 5HT1A Selectivity, α1B",α1B; [8],0.18%
same,Ki,"α1B; read-out: Binding affinity, Ki, α1B, human cloned receptor, PDSP",505 nM
same,"% human 5HT1A Selectivity, α1D",adrenergic α1D; [8],1.58%
same,Ki,"adrenergic α1D; read-out: Binding affinity, Ki, α1D, human cloned receptor, PDSP",57 nM
same,"% human 5HT1A Selectivity, D4",dopamine D4; [8],0.71%
same,Ki,"dopamine D4; read-out: Binding affinity, Ki, D4, human cloned receptor, PDSP",126 nM
same,Ki,D3 subtype,139 nM
same,"Affinity, D1 subtype",D1,very poor affinities
same,"Affinity, D5 subtype",D5,very poor affinities
same,IC50,[3],> 30000 nM
same,Binding displaced in hippocampus and cortex,"5-HT1A receptors [4]; in the presence of 10 μM of WAY-100635, rat (all the species)",> 95%
same,"Ratio in cortical regions, autoradiography",5-HT1A receptors [4]; rats,> 10
same,"Ratio of hippocampus to cerebellum, autoradiography","5-HT1A receptors [4]; rats, brain slices incubated for one hr",30
same,"Ratio of raphe to cerebellum, autoradiography","5-HT1A receptors [4]; rats, horizontal sections",23
same,"Ratio of hippocampus versus white matter, autoradiography",5-HT1A receptors [5]; human hippocampus sections,13
same,Binding displaced in hippocampus and cortex,"5-HT1A receptors [5]; in the presence of 10 μM of WAY-100635, human (all the species)",> 95%
same,Morbidity or mortality,"Sprague-Dawley rats; 4, 20 and 40 μg/kg/day i.v.",no morbidity or mortality
same,Tolerability,"Sprague-Dawley rats; 4, 20 and 40 μg/kg/day i.v. on Days 1, 3 and 6",well tolerated
same,Maximum tolerated dose (MTD),Sprague-Dawley rats,> 278 μg/m^2/day
same,No observed adverse effect level (NOAEL),Sprague-Dawley rats,> 278 μg/m^2/day
same,Maximum tolerated dose (MTD),Sprague-Dawley rats; maximum dose level tested,exceed 40 μg/kg/day
same,No observed adverse effect level (NOAEL),Sprague-Dawley rats; maximum dose level tested,exceed 40 μg/kg/day
same,Raphe ratio with respect to cerebellum,"5-HT1A receptors [6]; monkey, higher resolution P4 scanner, ref Wooten et al., 2011b",greater than 3
same,HP/CB PET ratio,"5-HT1A receptors [6]; monkey, 90 mins post-injection, ref Saigal et al., 2006, Wooten et al., 2011b",10 ^f
same,Raphe BPND,"5-HT1A receptors [6]; monkey, ref Wooten et al., 2011b",greater than 3
same,Raphe ratio with respect to cerebellum,"5-HT1A receptors [6]; monkeys, EXACT HR+ PET scanner, ref Saigal et al., 2006",approximately 2
same,Raphe to cerebellum ratio,"5-HT1A receptors [6]; monkeys, scanner not stated (abstract)",approximately 3
same,Free Fraction in plasma,[7],5% ^j
